Results reported in ChEMBL document CHEMBL4177770, “Discovery of MK-6169, a Potent Pan-Genotype Hepatitis C Virus NS5A Inhibitor with Optimized Activity against Common Resistance-Associated Substitutions” (J Med Chem, 2018).
Substitutions are numbered along the chain they refer to.

What was measured:
[1] = molecular target: T1, Nonstructural protein 5A (Hepatitis C virus) (UniProt Q5L478); assay: Inhibition of NS5A in HCV genotype 1a infected in HuH7 replicon cells assessed as decrease in viral replication after 3 days by RT-PCR method; format: cell-based; conditions: Hepatitis C virus subtype 1a
T1 sequence (whole entry): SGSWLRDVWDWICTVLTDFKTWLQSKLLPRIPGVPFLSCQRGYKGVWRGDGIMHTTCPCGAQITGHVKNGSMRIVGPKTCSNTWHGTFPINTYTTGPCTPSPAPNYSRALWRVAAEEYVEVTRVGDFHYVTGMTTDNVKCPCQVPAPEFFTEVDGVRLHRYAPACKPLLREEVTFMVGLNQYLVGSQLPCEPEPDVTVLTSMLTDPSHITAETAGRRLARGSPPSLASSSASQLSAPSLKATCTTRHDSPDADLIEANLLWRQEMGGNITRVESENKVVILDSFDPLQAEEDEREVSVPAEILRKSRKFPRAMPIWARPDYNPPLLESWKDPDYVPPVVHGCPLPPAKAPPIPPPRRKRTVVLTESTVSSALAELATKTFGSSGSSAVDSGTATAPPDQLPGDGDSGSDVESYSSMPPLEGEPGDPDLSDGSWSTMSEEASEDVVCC

[2] = molecular target: T1, Nonstructural protein 5A (Hepatitis C virus); assay: Inhibition of NS5A in HCV genotype 1b infected in HuH7 replicon cells assessed as decrease in viral replication after 3 days by RT-PCR method; format: cell-based; conditions: Hepatitis C virus subtype 1b
[3] = molecular target: T1, Nonstructural protein 5A (Hepatitis C virus); assay: Inhibition of NS5A L31M mutant in HCV genotype 2b infected in HuH7 replicon cells assessed as decrease in viral replication after 3 days by RT-PCR method; format: cell-based; conditions: Hepatitis C virus subtype 2b
[4] = molecular target: T1, Nonstructural protein 5A (Hepatitis C virus); assay: Inhibition of NS5A in HCV genotype 3a infected in HuH7 replicon cells assessed as decrease in viral replication after 3 days by RT-PCR method; format: cell-based; conditions: Hepatitis C virus subtype 3a
[5] = molecular target: T1, Nonstructural protein 5A (Hepatitis C virus); assay: Inhibition of NS5A in HCV genotype 4a infected in HuH7 replicon cells assessed as decrease in viral replication after 3 days by RT-PCR method; format: cell-based; conditions: Hepatitis C virus subtype 4a
[6] = test system: T2, Nonstructural protein 5A (Hepatitis C virus), Q5L478 [Y93H]; assay: Inhibition of NS5A Y93H mutant in HCV genotype 1a infected in HuH7 replicon cells assessed as decrease in viral replication after 3 days by RT-PCR method; format: cell-based; conditions: Hepatitis C virus subtype 1a
T2 sequence (whole entry): T1 sequence (whole entry) with Y93H

[7] = molecular target: T1, Nonstructural protein 5A (Hepatitis C virus); assay: Inhibition of NS5A L31V mutant in HCV genotype 1a infected in HuH7 replicon cells assessed as decrease in viral replication after 3 days by RT-PCR method; format: cell-based; conditions: Hepatitis C virus subtype 1a
[8] = test system: Hepatitis C virus subtype 1a; assay: Resistance ratio of EC90 for NS5A L31V mutant in HCV genotype 1a infected in HuH7 replicon cells to EC90 for NS5A in HCV genotype 1a infected in HuH7 replicon cells; format: cell-based
[9] = test system: Hepatitis C virus subtype 1a; assay: Resistance ratio of EC90 for NS5A Y93H mutant in HCV genotype 1a infected in HuH7 replicon cells to EC90 for NS5A in HCV genotype 1a infected in HuH7 replicon cells; format: cell-based
[10] = Resistance ratio of EC90 for NS5A in HCV genotype 1b infected in HuH7 replicon cells to EC90 for NS5A in HCV genotype 1a infected in HuH7 replicon cells; format: cell-based
[11] = Resistance ratio of EC90 for NS5A L31M mutant in HCV genotype 2b infected in HuH7 replicon cells to EC90 for NS5A in HCV genotype 1a infected in HuH7 replicon cells; format: cell-based
[12] = Resistance ratio of EC90 for NS5A in HCV genotype 3a infected in HuH7 replicon cells to EC90 for NS5A in HCV genotype 1a infected in HuH7 replicon cells; format: cell-based
[13] = Resistance ratio of EC90 for NS5A in HCV genotype 4a infected in HuH7 replicon cells to EC90 for NS5A in HCV genotype 1a infected in HuH7 replicon cells; format: cell-based
[14] = Half life in Wistar Han rat at 2 mg/kg, iv by LC/MS method; format: ADME, organism-based; conditions: in vivo
Procedure, shortened: (§1)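 Male Wistar Han rats, two per group, dosed IV at 2 mg/kg in 60% PEG200. Plasma was obtained by centrifuging the blood, and compound concentrations were measured by LC/MS.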

[15] = Clearance in Wistar Han rat at 2 mg/kg, iv by LC/MS method; format: ADME, organism-based; conditions: in vivo; procedure, shortened: as §1
[16] = AUC in Wistar Han rat at 10 mg/kg, po by LC/MS method; format: ADME, organism-based; conditions: in vivo
Procedure, shortened: (§2)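 Male Wistar Han rats, two per dosing group, dosed orally at 10 mg/kg in 10% TWEEN. Plasma was separated from collected blood by centrifugation and analysed by LC/MS.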

[17] = Cmax in Wistar Han rat at 10 mg/kg, po by LC/MS method; format: ADME, organism-based; parameters: dose 10 mg/kg, route oral; conditions: in vivo; procedure, shortened: as §2
[18] = Drug level in Wistar Han rat at 10 mg/kg, po measured at 24 hrs by LC/MS method; format: ADME, organism-based; conditions: in vivo, read-out: Drug uptake; procedure, shortened: as §2
[19] = Oral bioavailability in Wistar Han rat at 10 mg/kg by LC/MS method; format: ADME, organism-based; conditions: in vivo; procedure, shortened: as §2

Compound	EC90 [1] [pM]	EC90 [2] [pM]	EC90 [3] [pM]	EC90 [4] [pM]	EC90 [5] [pM]	EC90 [6] [pM]	EC90 [7] [pM]	Ratio [8]	Ratio [9]	Ratio [10]	Ratio [11]	Ratio [12]	Ratio [13]	half-life [14] [h]	clearance [15] [mL/min/kg]	AUC [16] [µM·h]	Cmax [17] [nM]	concentration at 24 h [18] [nM]	bioavailability [19] [%]
COC(=O)N[C@H](C(=O)N1CCC[C@H]1c1ncc(-c2cc(F)c3c(c2)O[C@@H](c2cc4c(s2)CCC4)n2c-3cc3cc(-c4cnc([C@@H]5CCCN5C(=O)[C@@H](NC(=O)OC)C5CCOCC5)[nH]4)ccc32)[nH]1)C(C)C	5	5	64	22	4	39	13	< 10	< 10	< 10	< 10	< 10	< 10	–	–	–	–	–	–
COC(=O)N[C@H](C(=O)N1CCC[C@H]1c1ncc(-c2cc(F)c3c(c2)O[C@@H](c2ccc(C(F)F)s2)n2c-3cc3cc(-c4cnc([C@@H]5CCCN5C(=O)[C@@H](NC(=O)OC)C5CCOCC5)[nH]4)ccc32)[nH]1)C(C)C	4	6	16	10	4	15	5	< 10	< 10	< 10	< 10	< 10	< 10	–	–	–	–	–	–
COC(=O)N[C@H](C(=O)N1CCC[C@H]1c1ncc(-c2cc(F)c3c(c2)O[C@@H](c2ccc(C4CC4)s2)n2c-3cc3cc(-c4cnc([C@@H]5CCCN5C(=O)[C@@H](NC(=O)OC)C5CC6CCC(C5)O6)[nH]4)ccc32)[nH]1)C(C)C (stereo partly drawn)	5	4	19	12	8	28	6	–	–	–	–	–	–	3.9	13	0.33	24	3	2.5
COC(=O)N[C@H](C(=O)N1CCC[C@H]1c1ncc(-c2cc(F)c3c(c2)O[C@@H](c2ccc(C4CC4)s2)n2c-3cc3cc(-c4cnc([C@@H]5CCCN5C(=O)[C@@H](NC(=O)OC)C5CCO[C@H](C)C5)[nH]4)ccc32)[nH]1)C(C)C (stereo partly drawn)	4	4	14	7	10	9	3	–	–	–	–	–	–	4.7	11	0.21	25	1	1.4
COC(=O)N[C@H](C(=O)N1CCC[C@H]1c1ncc(-c2cc(F)c3c(c2)O[C@@H](c2ccc(C(C)C)s2)n2c-3cc3cc(-c4cnc([C@@H]5CCCN5C(=O)[C@@H](NC(=O)OC)[C@@H]5CCOC(C)(C)C5)[nH]4)ccc32)[nH]1)C(C)C	4	5	38	6	6	36	4	–	–	–	–	–	–	9.6	5	0.8	100	4	2.7
COC(=O)N[C@H](C(=O)N1CCC[C@H]1c1ncc(-c2cc(F)c3c(c2)O[C@@H](c2cc4ccccc4s2)n2c-3cc3cc(-c4cnc([C@@H]5CCCN5C(=O)[C@@H](NC(=O)OC)C5CCOCC5)[nH]4)ccc32)[nH]1)C(C)C	5	3	57	11	4	111	8	–	20	–	–	–	–	–	–	–	–	–	–
CCCc1ncc([C@@H]2Oc3cc(-c4cnc([C@@H]5CCCN5C(=O)[C@@H](NC(=O)OC)C(C)C)[nH]4)cc(F)c3-c3cc4cc(-c5cnc([C@@H]6CCCN6C(=O)[C@@H](NC(=O)OC)[C@@H]6CCOC(C)(C)C6)[nH]5)ccc4n32)s1	4	5	15	8	6	18	6	–	–	–	–	–	–	4.5	21	0.08	20	1	1
COC(=O)N[C@H](C(=O)N1CCC[C@H]1c1ncc(-c2cc(F)c3c(c2)O[C@@H](c2ccc(C4CC4)s2)n2c-3cc3cc(-c4cnc([C@@H]5CCCN5C(=O)[C@@H](NC(=O)OC)C5CC(C)(C)OC(C)(C)C5)[nH]4)ccc32)[nH]1)C(C)C	4	2	73	7	4	47	4	–	–	–	–	–	–	7.7	7	0.7	76	5	3.1
CCc1ccc([C@@H]2Oc3cc(-c4cnc([C@@H]5CCCN5C(=O)[C@@H](NC(=O)OC)[C@@H]5CCOC(C)(C)C5)[nH]4)cc(F)c3-c3cc4cc(-c5cnc([C@@H]6CCCN6C(=O)[C@@H](NC(=O)OC)C(C)C)[nH]5)ccc4n32)s1	33	67	349	82	106	155	46	–	–	–	–	–	–	5.9	9	0.23	20	2	1.2
CCc1ncc([C@@H]2Oc3cc(-c4cnc([C@@H]5CCCN5C(=O)[C@@H](NC(=O)OC)C(C)C)[nH]4)cc(F)c3-c3cc4cc(-c5cnc([C@@H]6CCCN6C(=O)[C@@H](NC(=O)OC)[C@@H]6CCOC(C)(C)C6)[nH]5)ccc4n32)s1	6	5	41	6	4	17	5	–	–	–	–	–	–	5.3	29	0.05	10	1	0.8
COC(=O)N[C@H](C(=O)N1CCC[C@H]1c1ncc(-c2cc(F)c3c(c2)O[C@@H](c2cnc(C4CC4)s2)n2c-3cc3cc(-c4cnc([C@@H]5CCCN5C(=O)[C@@H](NC(=O)OC)[C@@H]5CCOC(C)(C)C5)[nH]4)ccc32)[nH]1)C(C)C	6	6	15	15	7	29	6	–	–	–	–	–	–	4	9	0.51	60	4	2.8
